Assay results reported in ChEMBL document CHEMBL1150829, “Novel cytotoxic 4-phenylfuranocoumarins from Calophyllum dispar” (2001).
Converted amounts (≈) assume the structure as drawn.

What was measured:
[1] = tested on: KB; test: Cytotoxicity against human KB cells after 72 hrs by neutral red staining; format: functional; details: read-out: ED50 (the source's name)
How it was run: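 Human nasopharyngeal carcinoma KB cells exposed in triplicate to five concentrations (50 to 0.01 µg/mL) of pure compound, or none, for 72 h at 37 °C. Living cells stained with neutral red and optical density read at 540 nm. ED50 is the concentration inhibiting cell growth to 50% of control.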

[2] = tested on: KB; test: Growth inhibition of human KB cells at 5 to 6 ug/mL after 72 hrs by neutral red staining; format: functional

Row | Compound | EC50 [1] | Inhibition [2]
1 | COc1cccc2c1C(=O)c1c(O)c3c(c(O)c1C2=O)C[C@@](O)(C(=O)CO)C[C@@H]3O[C@H]1C[C@H](N)[C@H](O)[C@H](C)O1 [DOXORUBICIN] | 0.058 µg/mL (≈ 0.107 µM) | –
2 | CC(C)CC(=O)c1c2c(c3oc(=O)cc(-c4ccccc4)c3c1O)C[C@@H](C(C)(C)O)O2 [CYCLOMAMMEISIN] | 6 µg/mL (≈ 14.2 µM) | –
3 | C=C(C)[C@@H]1Cc2c(c(C(=O)CC(C)C)c(O)c3c(-c4ccccc4)cc(=O)oc23)O1 | 40 µg/mL (≈ 98.9 µM) | –
4 | CCC(C)C(=O)c1c2c(c3oc(=O)cc(-c4ccccc4)c3c1O)C[C@@H](C(C)(C)O)O2 (stereo not given in full) | 5 µg/mL (≈ 11.8 µM) | –
5 | CC(C)CC(=O)c1c(O)c2c(c3c(-c4ccccc4)cc(=O)oc13)O[C@H](C(C)(C)O)C2 | 9 µg/mL (≈ 21.3 µM) | 50%
6 | CCC(C)C(=O)c1c(O)c2c(c3c(-c4ccccc4)cc(=O)oc13)O[C@H](C(C)(C)O)C2 (stereo not given in full) | 15 µg/mL (≈ 35.5 µM) | 50%
7 | CCCC(=O)c1c(O)c2c(c3c(-c4ccccc4)cc(=O)oc13)O[C@H](C(C)(C)O)C2 | – | 50%
8 | CCCC(=O)c1c2c(c3oc(=O)cc(-c4ccccc4)c3c1O)C[C@@H](C(C)(C)O)O2 | 6 µg/mL (≈ 14.7 µM) | –
